# Source: PubChem BioAssay
# A selection: hits, their analogues and other compounds. The true share with any hit is near 1.7%.
# Statin myotox sup = suppressors of statin myotoxicity in C2C12 myotubes, primary screen, cell-based, single point, plate reader; 0.78% of 330,000 active; rescue of ATP level, % at 7.49 µM; C2C12 myotubes + simvastatin, ATP luminescence, 48 h; scaled: DMSO 0, geranylgeraniol control 100;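 active = mean ATP rescue above about 67%, or every replicate alone reaching that limit, limit read from the data, passing the limit was not always enough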;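 note: myotubes were challenged with 10 µM simvastatin during compound exposure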
# Vif inh = HIV Vif self-association inhibitors, primary screen, imaging, HEK293T, single point; HEK293T cells, Vif self-association by quenched fluorescence, 24 h; inhibition, % at 7.49 µM; 0.35% of 340,000 active; AID 602346, 2012; in the data active = inhibition above about 50%, passing the limit was not always enough
# SR-BI uptake up = activators of SR-BI mediated DiI-HDL uptake, primary screen, ldlA[mSR-BI] CHO cells, DiI fluorescence. 3 h; 100 = double the neutral-control signal. activation, % at 12.5 µM. 0.096% of 320,000 active;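 active = mean replicate activation of at least 60% and every replicate at or above 60%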
#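 Assay system: LDL receptor-deficient CHO ldlA cells overexpressing murine SR-BI / Medium: BSA-supplemented, HEPES-buffered Ham's F12, pH 7.4 / Probe or stimulus: DiI-labelled HDL at 10 µg/mL final / Timing: compound with DiI-HDL co-incubation, 3 h at 37 °C / Technique: bottom-read cell fluorescence after medium removal, ex 550/em 595 nm / Measure: HDL uptake via cellular fluorescence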
# SR-BI DiI inh = inhibitors of SR-BI mediated HDL lipid uptake, primary screen, ldlA[mSR-BI] cells, fluorescence, single point; Scavenger receptor class B member 1 (Mus musculus), Q61009; ldlA[mSR-BI] CHO cells, DiI-HDL uptake fluorescence, 3 h; inhibition, % at 12.5 µM; 0.96% of 320,000 active; AID 488896, 2010;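 active = mean replicate inhibition of at least 70% and a set share of replicates each scoring 70 or more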
# Target sequence (Q61009 whole entry, looked up): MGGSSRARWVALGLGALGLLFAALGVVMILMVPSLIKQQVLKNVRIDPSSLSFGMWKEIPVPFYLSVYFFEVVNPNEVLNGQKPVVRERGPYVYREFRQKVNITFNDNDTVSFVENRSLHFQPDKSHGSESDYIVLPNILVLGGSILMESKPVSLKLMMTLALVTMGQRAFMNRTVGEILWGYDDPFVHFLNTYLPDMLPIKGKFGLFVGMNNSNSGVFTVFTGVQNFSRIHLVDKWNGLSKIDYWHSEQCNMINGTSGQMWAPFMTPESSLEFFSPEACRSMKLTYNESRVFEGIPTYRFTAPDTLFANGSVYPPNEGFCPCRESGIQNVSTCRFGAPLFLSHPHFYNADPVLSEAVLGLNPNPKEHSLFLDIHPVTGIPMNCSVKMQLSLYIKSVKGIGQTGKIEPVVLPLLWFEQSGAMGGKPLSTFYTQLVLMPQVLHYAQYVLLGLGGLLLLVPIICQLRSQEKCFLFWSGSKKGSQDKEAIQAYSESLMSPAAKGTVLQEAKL
# Numbers stand for hits; – = inactive; · = no result given.
SMILES,Statin myotox sup,Vif inh,SR-BI uptake up,SR-BI DiI inh
CCn1c(SCC(=O)c2ccc(OC)cc2)nnc1C(C)NC(=O)c1ccc(OC)cc1 (configuration not stated),75.6,–,–,–
Cc1ccc(S(=O)(=O)NCC[C@H]2CC[C@H](NC(=O)c3cccc(F)c3)[C@@H](CO)O2)cc1,–,·,·,·
C[C@@H]1CN([C@@H](C)CO)C(=O)c2cc(NC(=O)C3CCCCC3)ccc2O[C@@H](C)CCCCO[C@@H]1CN(C)C(=O)c1ccccc1,–,·,·,·
Cc1ccc2nc(-c3ccccc3Cl)cc(C(=O)Nc3cc(C)on3)c2c1,109,–,–,–
O=C(NNC(=O)c1ccccc1F)c1ccc(NS(=O)(=O)c2ccc(F)cc2)cc1,–,–,–,–
C[C@H](NC(=O)[C@H]1[C@H](CO)[C@H]2Cn3c(ccc(-c4ccccc4F)c3=O)[C@@H]1N2C)c1ccccc1,–,·,·,·
NC(=O)c1sc2nc(-c3ccccc3)ccc2c1N,–,61.3,–,–
COC(=O)C[C@H]1CC[C@@H]2[C@@H](COc3ccc(NC(=O)c4ccc(OC)cc4)cc3C(=O)N2C)O1,–,·,·,·
O=C(N/N=C/c1c(O)ccc2ccccc12)c1ccc[n+](CCO)c1,·,–,–,–
COc1ccc(/C=N/NC(=O)c2cccc(NC(=O)c3ccccc3Cl)c2)c(OC)c1,·,–,–,77
CCNC(=O)C[C@@H]1CC[C@H]2[C@@H](COc3ccc(NC(=O)c4cccc(OC)c4)cc3C(=O)N2C)O1,–,·,·,·
Cc1nc(NCc2ccco2)c2cn[nH]c2n1,95,–,–,–
COc1ccc(-c2cc(C(=O)NCCc3ccc(S(N)(=O)=O)cc3)c3ccccc3n2)cc1,·,–,–,–
CCc1ccc(OCC(=O)NNC(=O)c2cc3ccccc3o2)cc1,81.0,–,–,–
CCn1cc([N+](=O)[O-])c(C(=O)N2N=C(c3cccc4ccccc34)CC2c2ccccc2O)n1 (configuration not stated),80,·,–,–
Cc1cc(C)nc(N/N=C/C2=C(N3CCOCC3)C(=C/c3ccccc3)/CC2)n1,–,–,–,90.4
Cc1[nH]n(-c2nc(-c3ccc(Cl)cc3)cs2)c(=O)c1N=Nc1ccc(O)cc1,·,–,–,110
O=[N+]([O-])c1cccc(S(=O)(=O)Nc2nc3ccccc3nc2Nc2cccc(S(=O)(=O)N3CCCCC3)c2)c1,·,–,–,76
Cc1ccc(C(=O)NNC(=O)C2CCN(S(=O)(=O)c3ccc(C)cc3)CC2)cc1,·,–,–,–
O=C(NCc1ccccn1)[C@@H]1[C@@H](CO)[C@@H]2Cn3c(cccc3=O)[C@H]1N2CC1CCCCC1,–,·,·,·
O=C(C[C@H]1CC[C@@H]2[C@H](COC[C@H](O)CN2Cc2ccc(F)cc2)O1)NCCc1ccccc1,–,·,·,·
Cc1occc1C(=O)N/N=C/c1c(O)ccc2ccccc12,–,–,–,114
CN(C)Cc1cn(CC[C@H]2CC[C@@H](NS(=O)(=O)c3ccc(-c4ccccc4)cc3)[C@H](CO)O2)nn1,–,·,·,·
C[C@@H]1CN([C@@H](C)CO)C(=O)c2cc(/C=C/c3ccccc3)cnc2O[C@H]1CN(C)Cc1ccc2c(c1)OCO2,–,·,·,·
Cc1ccc(-c2noc(CCC(=O)NCC3CCN(Cc4cccc(C)c4)CC3)n2)cc1,87,–,–,–
COc1ccc(CN2C[C@@H](C)[C@H](OC)CN(C)C(=O)c3cc(NC(=O)C4CC4)ccc3OC[C@H]2C)cc1,–,·,·,·
C[C@H]1CN([C@@H](C)CO)C(=O)c2cc(NC(=O)Nc3ccc(C(F)(F)F)cc3)ccc2O[C@@H]1CN(C)C(=O)Nc1ccc2c(c1)OCO2,–,·,·,·
O=C(C[C@H]1CC[C@H]2[C@@H](COC[C@H](O)CN2Cc2cccc(C(F)(F)F)c2)O1)NCc1ccc(Cl)cc1,–,·,·,·
C/C(O)=C(\C#N)c1nc2ccccc2[nH]1,–,51,–,–
CCOc1cc(-c2noc(CCC(=O)NCCc3ccccc3)n2)ccc1OC,–,–,–,–
